SF-1 act = SF-1 (human) activation | Q13285 | CHO-K1 Gal4-SF-1 LBD luciferase reporter; % increase over DMSO SF-1-specific signal | activation, % at 10 µM | 65,000 tested, 1.9% active | AID 522;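 active = activation above the mean activation of all tested compounds plus 3 SD, cut at about 50% in these data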
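Material: Gal4–SF-1 LBD one-hybrid luciferase reporter in CHO-K1 cells | Amount: 4,000 cells per well | Compound dosing: 10 µM single point, 1% DMSO | Schedule: 20 h compound treatment, 37 °C | Measured by: SteadyLite luciferase luminescence | Evaluation: Percent activation versus DMSO | Control set: DMSO-treated SF-1-transfected cells as negative, DMSO-treated mock-transfected cells lacking SF-1 as background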
JNK3 inh = blocks human JNK3 kinase activity. AID 746. P53779. inhibition, % at 8 µM. 60,000 tested, 0.61% active. purified JNK3 kinase activity, HTS; in the data active = inhibition above about 17%
PKA kinase inh = inhibitors of human protein kinase A; P17612; PKA Kemptide phosphorylation, Kinase-Glo ATP luminescence; inhibition, % at 6 µM; 65,000 tested, 0.1% active; AID 524;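 active = inhibition above the screen-wide mean inhibition plus 3 SD, cut at about 21% in these data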
ROCK2 blocker = blocks human Rho kinase 2 activity; 60,000 tested, 0.35% active; O75116; purified ROCK2, Kinase-Glo ATP depletion luminescence; AID 604; inhibition, % at 6 µM;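 active = inhibition above the screen-wide mean inhibition plus 3 SD, cut at about 18% in these data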
Target sequence (O75116 whole entry, looked up): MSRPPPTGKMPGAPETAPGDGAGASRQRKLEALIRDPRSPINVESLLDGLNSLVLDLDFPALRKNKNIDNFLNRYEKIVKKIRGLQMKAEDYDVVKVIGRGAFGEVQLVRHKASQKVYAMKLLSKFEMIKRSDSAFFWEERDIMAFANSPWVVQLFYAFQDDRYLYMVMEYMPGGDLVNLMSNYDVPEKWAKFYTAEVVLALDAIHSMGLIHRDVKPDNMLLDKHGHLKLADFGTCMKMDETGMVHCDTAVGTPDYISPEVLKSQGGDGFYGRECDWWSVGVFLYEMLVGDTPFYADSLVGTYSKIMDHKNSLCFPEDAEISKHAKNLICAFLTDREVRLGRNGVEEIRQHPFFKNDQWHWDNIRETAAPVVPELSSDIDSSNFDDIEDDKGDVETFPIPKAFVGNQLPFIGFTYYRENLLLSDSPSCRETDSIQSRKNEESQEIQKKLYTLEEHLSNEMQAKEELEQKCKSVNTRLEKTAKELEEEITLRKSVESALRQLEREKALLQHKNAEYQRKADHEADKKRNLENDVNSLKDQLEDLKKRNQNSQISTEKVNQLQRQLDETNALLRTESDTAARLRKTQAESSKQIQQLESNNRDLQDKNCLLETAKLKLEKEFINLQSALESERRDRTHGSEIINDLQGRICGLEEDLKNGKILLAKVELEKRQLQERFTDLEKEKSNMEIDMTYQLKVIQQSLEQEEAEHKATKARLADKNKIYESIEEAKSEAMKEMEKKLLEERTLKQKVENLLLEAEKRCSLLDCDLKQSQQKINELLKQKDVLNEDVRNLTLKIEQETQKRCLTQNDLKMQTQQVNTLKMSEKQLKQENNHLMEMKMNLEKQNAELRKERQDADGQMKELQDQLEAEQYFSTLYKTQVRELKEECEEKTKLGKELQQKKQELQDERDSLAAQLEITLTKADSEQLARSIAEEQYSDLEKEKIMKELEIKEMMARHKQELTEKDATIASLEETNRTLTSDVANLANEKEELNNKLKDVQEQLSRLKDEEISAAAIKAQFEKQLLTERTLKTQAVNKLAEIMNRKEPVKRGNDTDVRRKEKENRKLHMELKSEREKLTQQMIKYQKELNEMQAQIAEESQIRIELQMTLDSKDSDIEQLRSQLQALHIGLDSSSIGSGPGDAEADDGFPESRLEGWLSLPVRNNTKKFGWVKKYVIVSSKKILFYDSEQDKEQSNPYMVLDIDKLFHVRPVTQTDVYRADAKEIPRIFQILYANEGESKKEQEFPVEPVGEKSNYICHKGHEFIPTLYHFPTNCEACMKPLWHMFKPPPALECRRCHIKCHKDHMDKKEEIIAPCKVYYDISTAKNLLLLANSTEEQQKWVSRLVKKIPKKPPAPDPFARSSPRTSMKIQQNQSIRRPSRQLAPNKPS
RORA act = activates the human nuclear receptor RORA. CHO-K1 Gal4-RORA LBD luciferase reporter, luminescence; percent increase over mock-subtracted basal signal. activation, % at 10 µM. 65,000 tested, 1.5% active. AID 560;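 active = activation above the mean of all tested compounds plus 3 SD, cut at about 49% in these data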
WNV NS2B-NS3 inh = blocks West Nile virus NS2B-NS3 protease activity. 65,000 tested, 0.18% active. WNV NS2B-NS3 protease, fluorogenic substrate Ex360/Em465; stronger effect = lower value. AID 577. P06935. z-score (concentration not given with the values); in the data active = z-score below about -3
Large screens that a line does not name were inactive. Compounds with a hit are over-represented: about 3.4% of the library has one in this group of screens.

COc1ccccc1C(=O)Nc1nc2ccc(S(C)(=O)=O)cc2s1	none
O=C(CSc1nc2ccccc2c(=O)n1-c1ccc(Cl)cc1)c1ccco1	none
CC(C)CNC(=O)c1cccc(NC(=O)c2ccc(NC(=O)c3ccco3)cc2)c1	none
CS(=O)(=O)N1CCCC(C(=O)NCc2ccc(F)cc2Cl)C1 (stereo not given)	none (no result: JNK3 inh, ROCK2 blocker)
O=C1C=C(NCCN2CCOCC2)CC(c2ccccc2)C1 (stereo not given)	none (no result: SF-1 act, JNK3 inh, PKA kinase inh, ROCK2 blocker, RORA act)
Cc1cc(NC(=O)COC(=O)c2n[nH]c3ccccc23)no1	JNK3 inh 23
Cc1oc(C(=O)O)cc1COc1cccc2cccnc12	none
CCc1cc2c(=O)[nH]cnc2s1	PKA kinase inh 23, ROCK2 blocker 51
CC(C)(C)n1ncc2c(=O)n(CC(=O)NCc3ccc(F)cc3)cnc21	SF-1 act 91.6, RORA act 67.1
Clc1ccc2nc(CSc3nc4ccccc4o3)cn2c1	SF-1 act 50
CCOC(=O)c1cnc(Nc2nc3ccccc3o2)nc1CSc1nnc(C)s1	RORA act 58.3
Cc1cc(C(=O)Nc2sc3c(c2C#N)CCC(C)C3)cs1 (stereo not given)	RORA act 91
Cn1c(SCc2nc3ccccc3n2CCO)nc2ccccc21	none
CC(NC(=O)CC1Nc2ccccc2NC1=O)c1ccccc1 (stereo not given)	none
Cc1ccc(C)c(N2CCN(C(=O)c3cc4ccccc4oc3=O)CC2)c1	none
COc1ccc(C(=O)N[C@H]2COC(C)(C)O[C@H]2c2ccccc2)cc1	none
O=C(Nc1cccc(Cl)c1)c1cnn2cccnc12	SF-1 act 105
CCOCC(=O)Nc1nc2ccc(OC)cc2s1	SF-1 act 51
O=C(CCCn1c(=O)[nH]c2cc(Cl)ccc2c1=O)NCC1CCCO1 (stereo not given)	JNK3 inh 23
N#Cc1c(NCc2ccccc2)ccnc1NCc1cccnc1	JNK3 inh 75
O=C(CCc1ccc(S(=O)(=O)N2CCOCC2)cc1)OCc1nc2ccccc2s1	SF-1 act 59
CCOC(=O)Cn1c(C)nc2c(C(=O)OCC)sc(C)c2c1=O	none
COC(=O)CCC(=O)N1CCc2cc(S(=O)(=O)N3CCN(c4ccccc4Cl)CC3)ccc21	none
Cc1cccc(NC(=O)c2cnc3scc(C)n3c2=O)c1	RORA act 49.8
O=C(c1cccc(COc2ccc(Cl)cc2Cl)c1)N1CCN(c2ccccn2)CC1	SF-1 act 76
O=C(c1ccc(Cl)s1)N1CCc2ccccc21	SF-1 act 62
COc1ccc(Cn2c(C3CC3)nc3ccc(NC(=O)C4CC4)cc3c2=O)cc1	SF-1 act 162
O=C(Nc1nccs1)c1ccc(Cl)s1	SF-1 act 58
CCn1c(Cn2nnc(-c3ccccc3)n2)nnc1SCC(=O)Nc1cccc(C(C)=O)c1	none
CC(C)(C)n1ncc2c(=O)n(CC(=O)NCc3ccco3)cnc21	SF-1 act 50.0
CCOC(=O)C1CCN(C(=O)c2sc3nc(-c4ccc(F)cc4)cn3c2C)CC1	none
Cc1ccc2cc(CN(CC3CCCO3)C(=O)c3ccco3)c(=O)[nH]c2c1C (stereo not given)	none
CC1(C)Cc2c(sc(NC(=O)c3ccc(Br)o3)c2C#N)CO1	SF-1 act 62.3
O=C(NCc1ccccn1)Nc1cccc(Cl)c1	SF-1 act 63
O=C(Nc1ccc(S(=O)(=O)N2CCN(Cc3ccccc3)CC2)cc1)c1cnccn1	none
CC(Sc1ccc2ccccc2n1)C(=O)O (stereo not given)	JNK3 inh 39
CC(=O)N1CCN(c2ccc(Nc3ncnc4c3oc3ccccc34)cc2)CC1	none
CCOC(=O)Cc1csc(NC(=O)CCS(=O)(=O)Cc2ccccc2)n1	none
CCCCOC(=O)Nc1ccc(N2CCCCC2)cc1	SF-1 act 64.5, RORA act 94.6 (no result: JNK3 inh, ROCK2 blocker, WNV NS2B-NS3 inh)
O=C(CSc1nc2ccccc2[nH]1)c1ccc2c(c1)OCO2	RORA act 51
c1ccc(-c2nc(NC3CC3)nc(-n3ccnc3)n2)cc1	none
O=S(=O)(c1ccccc1C(F)(F)F)N1CCOCC1	none
O=C(CSc1ccccn1)c1ccc2c(c1)OCO2	SF-1 act 61
CCc1nc(N)c(C#N)c(-c2cccn2C)c1C	WNV NS2B-NS3 inh -6.8
O=C(Nc1nc2ccccc2s1)C1CCCO1 (stereo not given)	SF-1 act 59
COC(=O)c1ccc(NC(=O)C2CCCO2)cc1 (stereo not given)	none
Cc1cc(C(=O)CN2C(=O)NC3(CCCCC3)C2=O)c(C)n1Cc1ccc2c(c1)OCO2	ROCK2 blocker 22
Cn1c(NC(=O)CCc2ccccc2)cc(=O)n(C)c1=O	SF-1 act 56, RORA act 60
Cc1csc2ncc(C(=O)Nc3ccccc3Cl)c(=O)n12	none
Nc1nc(-c2ccc3c(c2)OCCO3)cs1	SF-1 act 64, RORA act 50
O=C1c2ccccc2C(=O)N1CCSc1nncs1	none
O=C(Nc1cccc(-c2cn3ccccc3n2)c1)c1cnccn1	SF-1 act 52 (no result: JNK3 inh, ROCK2 blocker)
c1ccc2c(c1)CCN(c1nc3cc4c(cc3s1)OCO4)C2	none
O=C(NC1CCCC1)c1cc(-c2cccs2)on1	RORA act 109
COc1ccccc1NS(=O)(=O)c1cc(C(=O)NCCN2CCOCC2)ccc1Cl	none
COc1ccc(C(=O)CSc2nnc(-c3ccc(C)cc3)o2)cc1	WNV NS2B-NS3 inh -4.1
CCCCOC(=O)Nc1nc2ccc(OC)cc2s1	RORA act 52
COc1cccc(/C=C/c2ccncc2)c1OC	none
Cc1ccc(-c2nc3ccccc3[nH]2)s1	RORA act 50.2
CCOC(=O)c1cnc(Nc2nc3ccccc3o2)nc1CN1CCN(c2ccccc2)CC1	none
O=C1CCC(=O)N1c1cccc(-c2nc3ccccc3o2)c1	none
COc1ccc(C(=O)CSc2nnc(-c3ccccc3)o2)cc1	none
CCCc1nc2ccccc2c(=O)n1/N=C/c1c(C)[nH]n(-c2ccc(C)cc2)c1=O	none
O=C(c1cc2ccccc2oc1=O)N1CCN(c2ccc(N3CCOCC3)nn2)CC1	WNV NS2B-NS3 inh -4.02
O=C(Nc1ncc(Cc2ccccc2)s1)C1CCCO1 (stereo not given)	RORA act 55
CCCCCC(=O)Nc1ccc(S(=O)(=O)Nc2nccnc2OC)cc1	none (no result: SF-1 act, JNK3 inh, PKA kinase inh, ROCK2 blocker, RORA act)
CCOC(=O)c1csc(NC(=O)c2ccccc2)n1	SF-1 act 63.2, RORA act 79.0
O=C(NCCc1ccccc1)C1CCCN(S(=O)(=O)c2cccc3nsnc23)C1 (stereo not given)	none
CCC(=O)N1CCc2cc(S(=O)(=O)NCCCN(CC)Cc3ccccc3)ccc21	none (no result: JNK3 inh, ROCK2 blocker)
COCc1c(C(=O)OCC(=O)N2c3ccccc3NC(=O)C2(C)C)oc2ccccc12	none
COC(=O)c1ccc(N2C(=O)CC(SCCN)C2=O)cc1 (stereo not given)	RORA act 51.4
Cc1cc(N2CCCC2)ccc1/C=N/n1cnnc1	none (no result: SF-1 act, JNK3 inh, PKA kinase inh, ROCK2 blocker, RORA act)
